The results in this text go back to ChEMBL document CHEMBL2380254, “Optimization of tocotrienols as antiproliferative and antimigratory leads” (Eur J Med Chem, 2013).

Holding throughout (type): functional
One test concerns UO-31. Put plainly: Growth inhibition of human UO31 cells assessed as cell growth at 10 uM after 48 hrs by sulforhodamine B assay. The conditions noted are these: UO-31, 48 h, read-out: Activity. Put shortly: (§1)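 Single-dose NCI-60 test at 10 µM. Cells were grown in RPMI 1640 with 5% FBS and 2 mM L-glutamine, preincubated 24 h, with T0 plates TCA-fixed. Exposure was 48 h at 37 °C, 5% CO2. Cells were fixed with cold TCA (final 10%, 4 °C, 60 min), stained with SRB and read at 515 nm. Percent growth was taken relative to T0 and untreated control; negative values denote cell kill.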
For orientation: The SRB assay estimates cell density from bound dye.

A further test has as its system ACHN. Put plainly: Growth inhibition of human ACHN cells assessed as cell growth at 10 uM after 48 hrs by sulforhodamine B assay. Conditions: read-out: Activity. The procedure, abridged: (§2)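 NCI-60 single-dose screen at 10 µM: cells in RPMI 1640 with 5% FBS, preincubated 24 h, then exposed 48 h at 37 °C. TCA fixation (16% final for suspension cells), SRB staining, absorbance 515 nm. Percent growth relative to time-zero and untreated control plates; negative values indicate cell kill.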

Test [1] has as its system 786-0. Put plainly: Growth inhibition of human 786-0 cells assessed as cell growth at 10 uM after 48 hrs by sulforhodamine B assay. Conditions: 786-0, 48 h, read-out: Activity. Put shortly:
as §2

Test [2] deals with SK-OV-3. Put plainly: Growth inhibition of human SKOV3 cells assessed as cell growth at 10 uM after 48 hrs by sulforhodamine B assay. Conditions: SK-OV-3, 48 h, read-out: Activity. The procedure, abridged: as §1
In a further test the test system is OVCAR-3. As to the kind of experiment: Growth inhibition of human OVCAR3 cells assessed as cell growth at 10 uM after 48 hrs by sulforhodamine B assay. Conditions: OVCAR-3, 48 h, read-out: Activity. The procedure, abridged:
(§3)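 Single-dose NCI-60 screen: adherent cells in RPMI 1640 with 5% FBS were exposed to 10 µM for 48 h at 37 °C after a 24 h preincubation. They were fixed in situ with cold TCA (10% final), stained with 0.4% SRB in 1% acetic acid, solubilized in 10 mM Tris base, and read at 515 nm. Percent growth was taken relative to time-zero and control plates.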

The subject of test [3] is MDA-MB-435. Put plainly: Growth inhibition of human MDA-MB-435 cells assessed as cell growth at 10 uM after 48 hrs by sulforhodamine B assay. Conditions: MDA-MB-435, 48 h, read-out: Activity. Put shortly: as §3
For a further test, the system named is SNB-19. As to the kind of experiment: Growth inhibition of human SNB19 cells assessed as cell growth at 10 uM after 48 hrs by sulforhodamine B assay. Conditions: SNB-19, 48 h, read-out: Activity. Put shortly:
as §1

The subject of test [4] is SF-539. As to the kind of experiment: Growth inhibition of human SF539 cells assessed as cell growth at 10 uM after 48 hrs by sulforhodamine B assay. Conditions: SF-539, 48 h, read-out: Activity. The procedure, abridged:
as §3

The test system of test [5] is HCT-116. Put plainly: Growth inhibition of human HCT116 cells assessed as cell growth at 10 uM after 48 hrs by sulforhodamine B assay. Conditions: HCT-116, 48 h, read-out: Activity. The procedure, abridged: as §2
Another test deals with COLO 205. Put plainly: Growth inhibition of human COLO205 cells assessed as cell growth at 10 uM after 48 hrs by sulforhodamine B assay. The conditions noted are these: COLO 205, 48 h, read-out: Activity. Put shortly:
as §2

The next test relates to NCI-H460. Put plainly: Growth inhibition of human NCI-H460 cells assessed as cell growth at 10 uM after 48 hrs by sulforhodamine B assay. The conditions noted are these: NCI-H460, 48 h, read-out: Activity. Put shortly: as §3
A further test deals with A549. As to the kind of experiment: Growth inhibition of human A549/ATCC cells assessed as cell growth at 10 uM after 48 hrs by sulforhodamine B assay. The conditions noted are these: A549, 48 h, read-out: Activity. Put shortly: as §2
The test system of another test is SR. Put plainly: Growth inhibition of human SR cells assessed as cell growth at 10 uM after 48 hrs by sulforhodamine B assay. The conditions noted are these: read-out: Activity. The procedure, abridged: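 Suspension line in RPMI 1640 with 5% FBS, single 10 µM dose for 48 h. Settled cells were fixed with TCA (final 16%), then SRB-stained and read at 515 nm. Percent growth was taken versus T0 and control; negative values denote cytotoxicity.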

The subject of a further test is TK-10. Put plainly: Growth inhibition of human TK10 cells after 48 hrs by sulforhodamine B assay. The conditions noted are these: TK-10, 48 h. The procedure, abridged: (§4)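 NCI-60 five-dose screen. Cells were grown in RPMI 1640 with 5% FBS and 2 mM L-glutamine, plated at 5000–40,000 cells/well and incubated 24 h before dosing, with T0 plates TCA-fixed. DMSO stocks were diluted to doses of […] and exposed 48 h at 37 °C, 5% CO2. Cells were fixed with cold TCA (final 10%, 60 min, 4 °C), stained with 0.4% SRB in 1% acetic acid for 10 min, solubilized in 10 mM trizma base and read at 515 nm. GI50 is where 100×(T−T0)/(C−T0)=50.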

For test [6], the system named is 786-0. Put plainly: Growth inhibition of human 786-0 cells after 48 hrs by sulforhodamine B assay. Conditions: 786-0, 48 h. The procedure, abridged: (§5)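 NCI-60 screen: cells in RPMI 1640 with 5% FBS and 2 mM glutamine, 5000–40,000 cells/well, preincubated 24 h. Five concentrations (10-fold dilutions; 100 to 0.001 µM) applied for 48 h at 37 °C. TCA fixation, SRB stain, absorbance at 515 nm. Time-zero plates included; GI50 where 100×(T−T0)/(C−T0)=50.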

Test [7] relates to SK-OV-3. Put plainly: Growth inhibition of human SKOV3 cells after 48 hrs by sulforhodamine B assay. The conditions noted are these: SK-OV-3, 48 h. Put shortly:
as §4

For test [8], the system named is MDA-MB-435. Put plainly: Growth inhibition of human MDA-MB-435 cells after 48 hrs by sulforhodamine B assay. The conditions noted are these: MDA-MB-435, 48 h. The procedure, abridged:
(§6)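 NCI-60 panel cells grown in RPMI 1640 with 5% FBS and 2 mM L-glutamine, seeded at 5000–40,000 cells/well and preincubated 24 h. Five 10-fold dilutions (0.001–100 µM) from DMSO stocks were added for 48 h at 37 °C. Adherent cells were fixed with cold TCA (10% final) for 60 min at 4 °C, stained with 0.4% SRB, and read at 515 nm. GI50 was set where 100×(T−T0)/(C−T0)=50.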

The test system of test [9] is SF-539. As to the kind of experiment: Growth inhibition of human SF539 cells after 48 hrs by sulforhodamine B assay. The conditions noted are these: SF-539, 48 h. The procedure, abridged: as §6
The test system of another test is HT-29. As to the kind of experiment: Growth inhibition of human HT-29 cells after 48 hrs by sulforhodamine B assay. The conditions noted are these: HT-29, 48 h. The procedure, abridged: as §5
The subject of test [10] is HCT-116. As to the kind of experiment: Growth inhibition of human HCT116 cells after 48 hrs by sulforhodamine B assay. Conditions: HCT-116, 48 h. The procedure, abridged:
as §5

The next test has as its system NCI-H522. Put plainly: Growth inhibition of human NCI-H522 cells after 48 hrs by sulforhodamine B assay. The conditions noted are these: NCI-H522, 48 h. Put shortly:
as §6

For another test, the system named is HL-60(TB). Put plainly: Growth inhibition of human HL-60(TB) cells after 48 hrs by sulforhodamine B assay. The conditions noted are these: HL-60, 48 h. The procedure, abridged: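 HL-60(TB) cells (suspension) grown in RPMI 1640 with 5% FBS and 2 mM L-glutamine. They were plated and preincubated for 24 h, with T0 plates fixed at that point. Drug was given at five 10-fold dilutions for 48 h at 37 °C. Settled cells were fixed with TCA (16% final), stained with 0.4% SRB in 1% acetic acid and read at 515 nm. GI50 was taken where 100×(T−T0)/(C−T0)=50.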

By GI50 is commonly meant the concentration at which growth is held to half of that of the control.

As for `CC(C)=CCC/C(C)=C/CC/C(C)=C/CC[C@]1(C)CCc2c3c(cc(C)c2O1)OCN(CCCO)C3`, the growth at 10 µM in the test on UO-31 is 59.4%; with ACHN, 42.5%; in the test with 786-0 [1], 16.6%; in the test on SK-OV-3 [2], 88.3%; in the test with OVCAR-3 it was -38.4%; with MDA-MB-435 [3], -24%. Besides, the growth at 10 µM is 4.52% in the test with SNB-19; 74.4% in the test with SF-539 [4]; -85.4% with HCT-116 [5]; -92.5% in the test on COLO 205; -75.1% in the test with NCI-H460; -35.9% in the test with A549. In the test on SR, the growth at 10 µM was -32.1%. The GI50 with TK-10 came to 2060 nM; in the test with 786-0 [6], 1860 nM; in the test with SK-OV-3 [7], 1980 nM; in the test on MDA-MB-435 [8] it was 1650 nM; in the test on SF-539 [9] it was 1930 nM; in the test with HT-29 it was 1780 nM. Also, the GI50 was determined as 1790 nM in the test on HCT-116 [10], 1790 nM in the test on NCI-H522 and 2190 nM in the test on HL-60(TB).
